The target in experiment [1] is T1, Microtubule-associated protein tau (Homo sapiens, UniProt P10636). Briefly: Inhibition of human full length recombinant tau-441 expressed in Escherichia coli assessed as inhibition of heparin-induced protein aggregation by measuring reduction in fibrillization by measuring reduction in short and long filaments and fibrillar network formation at 120 uM incubated for 72 hrs by transmission electron microscopy.

Experiment [2] deals with T1, Microtubule-associated protein tau. The experiment can be described thus: Inhibition of human full length recombinant tau-441 expressed in Escherichia coli assessed as inhibition of heparin-induced beta-sheet formation and protein aggregation by measuring fluorescence intensity at 120 uM incubated for 72 hrs by Proteo-stat fluorescence aggregation assay. The gist of the method: (§1)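 Recombinant full-length tau441 (19.8 μM final, 909 μg/mL) is aggregated with heparin (4.95 μM final) in pH 6.8 tau buffer (MES, EGTA, NaCl) for 72 h at 37 °C. Compounds are dissolved in DMSO and added at 5, 40, 120 or 250 μM final. A 10 μL aliquot is mixed 10:1 v/v with Proteostat reagent and read at ex 550/em 600 nm. Triplicates. IC50 comes from a sigmoidal dose-response fit.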

For experiment [3] the target is unchanged. The experiment can be described thus: Inhibition of human full length recombinant tau-441 expressed in Escherichia coli assessed as inhibition of heparin-induced protein aggregation by measuring fluorescence intensity at 120 uM incubated for 72 hrs by Bis-ANS fluorescence assay. The gist of the method:
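Tau441 (19.8 μM) with heparin (4.95 μM) and compound (120 μM) in DMSO/tau buffer pH 6.8 is aged 72 h at 37 °C. A 10 μL aliquot gets Bis-ANS (100 μM final, from stock in 20 mM Tris pH 7.4) for 60 min at room temperature. Emission is scanned 400–600 nm at 25 °C (ex 350 nm) and the 510 nm intensity is taken. Triplicate measurements.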

Experiment [4] has the same target. Briefly: Inhibition of human full length recombinant tau-441 expressed in Escherichia coli assessed as inhibition of heparin-induced protein aggregation by measuring reduction in fluorescence intensity at 5 to 120 uM incubated for 72 hrs by Proteo-stat fluorescence aggregation assay. The conditions noted are these: dose microM 5-120, time 72.0 hrs. The gist of the method: as §1

For experiment [5] the target is unchanged. Briefly: Displacement of Bis-ANS from solvent exposed hydrophobic site of non-aggregated human full length recombinant tau-441 expressed in Escherichia coli assessed as reduction in fluorescence intensity at 120 uM incubated for 72 hrs by Bis-ANS fluorescence assay. The gist of the method: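 Competition control: non-aggregated tau441 (909 μg/mL) is held with compound and without heparin for 72 h at 37 °C. It is then mixed with Bis-ANS (100 μM final) for 60 min at room temperature. Fluorescence is read at 25 °C, ex 350 nm, emission 400–600 nm, and loss of 510 nm signal is taken as Bis-ANS displacement from tau hydrophobic sites.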

For experiment [6] the target is unchanged. The experiment can be described thus: Inhibition of human full length recombinant tau-441 expressed in Escherichia coli assessed as inhibition of heparin-induced protein aggregation by measuring reduction in fluorescence intensity incubated for 72 hrs by Proteo-stat fluorescence aggregation assay. The conditions noted are these: for pIC50: read-out: IC50.

The nature of experiment [7]: Inhibition of N-terminal His6-tagged human tau K18deltaK280 mutant assessed as inhibition of protein aggregation.

pIC50: −log10 of the molar value. Calls of active or inactive are those of the source. The rule behind the calls is not given here.

In general, inhibition refers to the percentage by which the read-out fell short of the control. The pIC50 is the IC50 on a negative log10 scale, so that one unit is a factor of ten.

T1 sequence (P10636 whole entry): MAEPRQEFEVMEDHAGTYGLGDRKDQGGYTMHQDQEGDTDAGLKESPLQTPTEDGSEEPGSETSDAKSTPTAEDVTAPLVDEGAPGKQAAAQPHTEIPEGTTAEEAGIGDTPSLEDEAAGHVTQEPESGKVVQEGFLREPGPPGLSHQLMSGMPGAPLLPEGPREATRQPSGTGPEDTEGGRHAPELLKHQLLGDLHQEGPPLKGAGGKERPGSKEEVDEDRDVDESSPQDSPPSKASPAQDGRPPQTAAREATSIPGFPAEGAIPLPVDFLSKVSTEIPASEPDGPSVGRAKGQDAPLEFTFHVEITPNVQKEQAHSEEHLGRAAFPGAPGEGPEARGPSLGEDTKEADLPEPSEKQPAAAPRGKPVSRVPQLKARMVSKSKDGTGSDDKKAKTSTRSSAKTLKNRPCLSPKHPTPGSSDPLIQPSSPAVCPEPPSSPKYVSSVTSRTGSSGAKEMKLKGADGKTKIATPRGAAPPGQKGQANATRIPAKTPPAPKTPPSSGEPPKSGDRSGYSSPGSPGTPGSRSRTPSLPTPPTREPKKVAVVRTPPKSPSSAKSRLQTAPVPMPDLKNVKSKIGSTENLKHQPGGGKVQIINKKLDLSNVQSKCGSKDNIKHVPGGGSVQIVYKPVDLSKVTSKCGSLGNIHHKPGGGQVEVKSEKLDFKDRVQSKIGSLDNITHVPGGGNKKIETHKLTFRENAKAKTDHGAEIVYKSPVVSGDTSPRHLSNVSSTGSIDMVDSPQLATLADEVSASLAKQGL

For the compound `CN(C)c1ccc2nc3ccc(=[N+](C)C)cc-3sc2c1`, the inhibition entry in experiment [1] and in experiment [4] was “Active” in each case. Further, the Activity in experiment [2] amounted to 1000 a.u; in experiment [3], 400 a.u. Also, the inhibition in experiment [5] was 95%.

As for `CCCN(CCN1CCN(c2ccc(-c3ccccc3)cc2)CC1)[C@H]1CCc2nc(N)sc2C1`, the inhibition result in experiment [1], in experiment [3], in experiment [4] and in experiment [5] was “inactive” throughout. Also, the Activity in experiment [2] came out at 9000 a.u. Further, the IC50 entry in experiment [6] is listed as “Not Active”.

With `O=C(O[C@@H]1Cc2c(O)cc(O)cc2O[C@@H]1c1cc(O)c(O)c(O)c1)c1cc(O)c(O)c(O)c1` [EPIGALOCATECHIN GALLATE], the pIC50 in experiment [7] is < 3.70.

For the compound `CCCN(CCN1CCN(c2ccc(-c3ccc(O)c(O)c3)cc2)CC1)[C@H]1CCc2c(O)cccc2C1`, the inhibition entry in experiment [1], in experiment [4] and in experiment [5] was “Active” each time. The Activity came out at 1000 a.u in experiment [2] and 1500 a.u in experiment [3]. Moreover, the pIC50 in experiment [6] was 4.60.

As for `CCCN(CCN1CCN(c2ccc(-c3ccc(O)c(O)c3)cc2)CC1)[C@H]1CCc2nc(N)sc2C1`, the inhibition entry in experiment [1], in experiment [4] and in experiment [5] was “Active” each time. Also, the Activity in experiment [2] and in experiment [3] was 1000 a.u in each case. Further, the pIC50 in experiment [6] was 4.68.

As for `CCCN(CCN1CCN(c2ccc3[nH]c4ccccc4c3c2)CC1)[C@H]1CCc2nc(N)sc2C1`, the inhibition entry in experiment [1], in experiment [3], in experiment [4] and in experiment [5] was “inactive” throughout. The Activity in experiment [2] is 7000 a.u. For the same compound, in experiment [6], the IC50 result was “Not Active”.
